From article PMC4281931 (Anticancer research, 2013)

Target: PARP-1 (poly ADP-ribose polymerase) (Homo sapiens, UniProt P09874)
Assay: PARP-1 chemiluminescent assay kit
Type: biochemical
Details: read-out: % (inhibition at 21.35 μM)
Procedure, shortened: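 Human PARP-1 activity was measured with a chemiluminescent kit, run per the maker's protocol. PARP-1 incorporates biotinylated NAD into biotinyl-poly(ADP-ribose) on immobilized histone substrate. The biotinylated substrate was incubated with the test compound at several concentrations in assay buffer containing PARP-1 enzyme. The read-out was chemiluminescence.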

PARP-1 (poly ADP-ribose polymerase), sequence (P09874 2-1014): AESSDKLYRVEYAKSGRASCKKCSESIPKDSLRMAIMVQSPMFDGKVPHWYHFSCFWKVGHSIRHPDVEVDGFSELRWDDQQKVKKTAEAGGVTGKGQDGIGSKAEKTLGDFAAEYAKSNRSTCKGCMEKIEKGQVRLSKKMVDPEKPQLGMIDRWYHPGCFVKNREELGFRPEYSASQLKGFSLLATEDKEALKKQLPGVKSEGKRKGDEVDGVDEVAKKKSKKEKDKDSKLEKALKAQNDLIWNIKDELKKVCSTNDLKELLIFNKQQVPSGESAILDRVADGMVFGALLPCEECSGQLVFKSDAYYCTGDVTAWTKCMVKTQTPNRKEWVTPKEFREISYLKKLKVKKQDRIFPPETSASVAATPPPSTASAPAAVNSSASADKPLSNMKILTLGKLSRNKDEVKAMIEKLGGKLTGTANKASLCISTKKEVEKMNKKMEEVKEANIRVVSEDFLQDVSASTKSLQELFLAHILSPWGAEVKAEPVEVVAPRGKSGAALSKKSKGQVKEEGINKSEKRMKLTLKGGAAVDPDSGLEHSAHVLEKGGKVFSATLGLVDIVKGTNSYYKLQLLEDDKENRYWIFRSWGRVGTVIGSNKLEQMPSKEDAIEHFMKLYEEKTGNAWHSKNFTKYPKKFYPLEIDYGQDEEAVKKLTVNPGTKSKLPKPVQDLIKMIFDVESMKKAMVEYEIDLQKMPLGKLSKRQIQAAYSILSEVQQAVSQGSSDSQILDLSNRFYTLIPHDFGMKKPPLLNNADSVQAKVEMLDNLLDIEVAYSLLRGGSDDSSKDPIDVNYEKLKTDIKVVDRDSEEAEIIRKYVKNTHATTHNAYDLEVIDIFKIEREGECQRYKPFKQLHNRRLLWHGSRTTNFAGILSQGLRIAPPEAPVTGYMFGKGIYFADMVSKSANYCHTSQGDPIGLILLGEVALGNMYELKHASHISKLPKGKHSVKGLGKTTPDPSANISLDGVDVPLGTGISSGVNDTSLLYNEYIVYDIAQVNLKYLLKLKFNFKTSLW

inhibition at 21.35 µM: 96.2%
SMILES: O=C1C[C@@H](c2ccccc2)Oc2c(Cc3ccccc3O)c(O)c(Cc3ccccc3O)c(O)c21 [dichamanetin]
